Laboratory results from ChEMBL document CHEMBL3244040, “Synthesis and topical antiinflammatory properties of 17,21-bis(acetyloxy)-6beta,9-difluoro-11beta-hydroxypregna-1,4-diene-3,20-dione and related 2-halogenated compounds” (J Med Chem, 1977).
The source made the active and inactive calls. The calls are words filed in the database; no cut-off is given here.

Legend:
[1] = system: Rattus norvegicus; assay: Thymolytic activity in rat assessed as inhibition of thymus weight administered topically measured per pellet; format: organism-based; conditions: in vivo, topical_or_ocular
Procedure, shortened: (§1)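 Cotton-pellet granuloma test in rats; compounds suspended in 0.5% aqueous carboxymethylcellulose applied directly to the pellets, doses up to 40 µg/pellet; at least eight rats per dose. Granuloma and thymus weights converted to mg/100 g body weight. ED30 (30% inhibition) derived from log dose–response least-squares lines with 95% confidence limits, or approximated from eye-fit linear plots.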

[2] = system: Rattus norvegicus; assay: Antiinflammatory activity in rat assessed as inhibition of cotton pellet-induced granuloma weight administered topically measured per pellet; format: functional; procedure, shortened: as §1
[3] = system: Rattus norvegicus; assay: Thymolytic activity in po dosed rat assessed as inhibition of thymus weight administered bid for 7 days; format: organism-based; conditions: in vivo, 168 h
Procedure, shortened: (§2)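 Rat cotton-pellet granuloma test; compounds suspended in 0.5% carboxymethylcellulose in water given orally daily for seven consecutive days, doses up to 12.5 mg/kg die; at least eight rats per dose. Granuloma and thymus weights expressed as mg/100 g body weight. ED30 (30% inhibition) from log dose–response least-squares regression with 95% confidence limits, or extrapolated from eye-fit plots.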

[4] = system: Rattus norvegicus; assay: Antiinflammatory activity in po dosed rat assessed as inhibition of cotton pellet-induced granuloma weight administered bid for 7 days; format: functional, organism-based; procedure, shortened: as §2
[5] = system: Rattus norvegicus; assay: Mineralocorticoid activity in rat assessed as sodium retention up to 1 mg/kg, sc; format: ADME, organism-based; parameters: dose 1 mg/kg, route subcutaneous; conditions: in vivo

Compound | ED30 [1] [µg] | ED30 [2] [µg] | Activity [3] | Activity [4] | Activity [5]
CC(=O)OCC(=O)[C@@]1(OC(C)=O)CC[C@H]2[C@@H]3C[C@H](F)C4=CC(=O)C=C[C@]4(C)[C@@]3(F)[C@@H](O)C[C@@]21C | 5 | 0.1 | Non-toxic | inactive | –
C[C@]12C=C(Cl)C(=O)C=C1[C@H](F)C[C@H]1[C@@H]3CC[C@](O)(C(=O)CO)[C@@]3(C)C[C@H](O)[C@@]12F | > 40 | >40 | – | – | –
CC(=O)OCC(=O)[C@@]1(OC(C)=O)CC[C@H]2[C@@H]3C[C@H](F)C4=CC(=O)C(Cl)=C[C@]4(C)[C@@]3(F)[C@@H](O)C[C@@]21C | 40 | >40 | Non-toxic | inactive | –
CC(=O)OCC(=O)[C@@]1(OC(C)=O)CC[C@H]2[C@@H]3C[C@@H](F)C4=CC(=O)C(Br)=C[C@]4(C)[C@@]3(F)[C@@H](O)C[C@@]21C [HALOPREDONE ACETATE] | > 1000 | 0.01 | Non-toxic | inactive | Non-toxic
CC(=O)OCC(=O)[C@@]1(O)CC[C@H]2[C@@H]3C[C@H](F)C4=CC(=O)C=C[C@]4(C)[C@@]3(F)[C@@H](O)C[C@@]21C | 20 | 40 | – | – | –
CC(=O)OCC(=O)[C@@]1(O)CC[C@H]2[C@@H]3C[C@@H](F)C4=CC(=O)C(Br)=C[C@]4(C)[C@@]3(F)[C@@H](O)C[C@@]21C | > 40 | 40 | – | – | –
CC(=O)OCC(=O)[C@@]1(OC(C)=O)CC[C@H]2[C@@H]3C[C@H](F)C4=CC(=O)C(Br)=C[C@]4(C)[C@@]3(F)[C@@H](O)C[C@@]21C | > 40 | >40 | Non-toxic | inactive | –
C[C@]12C=C(Br)C(=O)C=C1[C@H](F)C[C@H]1[C@@H]3CC[C@](O)(C(=O)CO)[C@@]3(C)C[C@H](O)[C@@]12F | > 40 | >40 | – | – | –
CC(=O)OCC(=O)[C@@]1(OC(C)=O)CC[C@H]2[C@@H]3C[C@@H](F)C4=CC(=O)C(Cl)=C[C@]4(C)[C@@]3(F)[C@@H](O)C[C@@]21C | > 40 | 0.45 | Non-toxic | inactive | –
C[C@]12C=CC(=O)C=C1[C@H](F)C[C@H]1[C@@H]3CC[C@](O)(C(=O)CO)[C@@]3(C)C[C@H](O)[C@@]12F | > 40 | >40 | – | – | –
CC(=O)OCC(=O)[C@@]1(O)CC[C@H]2[C@@H]3C[C@@H](F)C4=CC(=O)C(Cl)=C[C@]4(C)[C@@]3(F)[C@@H](O)C[C@@]21C | > 40 | 9 | – | – | –
C[C@]12C=CC(=O)C=C1[C@@H](F)C[C@H]1[C@@H]3CC[C@](O)(C(=O)CO)[C@@]3(C)C[C@H](O)[C@@]12F | 20 | 40 | – | – | –
CC1(C)O[C@@H]2C[C@H]3[C@@H]4C[C@H](F)C5=CC(=O)C=C[C@]5(C)[C@@]4(F)[C@@H](O)C[C@]3(C)[C@]2(C(=O)CO)O1 [FLUOCINOLONE ACETONIDE] | 5 | 1.02 | – | – | –
CC(=O)OCC(=O)[C@@]1(O)CC[C@H]2[C@@H]3C[C@@H](F)C4=CC(=O)C=C[C@]4(C)[C@@]3(F)[C@@H](O)C[C@@]21C | > 40 | >40 | – | – | –
CC(=O)OCC(=O)[C@@]1(OC(C)=O)CC[C@H]2[C@@H]3C[C@@H](F)C4=CC(=O)C=C[C@]4(C)[C@@]3(F)[C@@H](O)C[C@@]21C | > 40 | 40 | Non-toxic | – | –
